Assay results of several laboratories.
Each line is one published result; the experiments were not run side by side.
Matrix: plasma

| SMILES | host | route | dose | notes | half-life [h] |
| --- | --- | --- | --- | --- | --- |
| CC1(C)CC[C@]2(NC(=O)C(C)(F)F)CC[C@]3(C)[C@H](C(=O)C=C4[C@@]5(C)C=C(C#N)C(=O)C(C)(C)[C@@H]5CC[C@]43C)[C@@H]2C1 | human | oral | 150 mg | single dose | 88.3 |
| C=CC(=O)NC1CCN(c2ncc3ncnc(Nc4ccc(Oc5ccc6c(c5)ncn6C)c(C)c4)c3n2)CC1 | male human | intravenous | 100 µg | healthy volunteers | 42.7 |
| N#Cc1cccc(-c2ccc3ncc(-c4cc(F)cc(F)c4)c(N4CCC(N)CC4)c3c2)c1O | human | intravenous | 50 µg |  | 30 |
| CC(C)c1nc(N(C)S(C)(=O)=O)nc(-c2ccc(F)cc2)c1/C=C/[C@@H](O)C[C@@H](O)CC(=O)O | human | oral | 10 mg |  | 21.6 |
| O=C(COc1ccc(Cl)cc1)NC12CC(c3nnc([C@H]4C[C@@H](OC(F)(F)F)C4)o3)(C1)C2 | human | oral | 145 mg | multiple doses, once daily, healthy volunteers | 37.5 |
| OC[C@H]1O[C@@H](c2cc(Cc3ccc(C4CC4)cc3)c(Cl)c3c2CCO3)[C@H](O)[C@@H](O)[C@@H]1O | human | oral | 0.3 mg | single dose, fasted, healthy volunteers | 12.5 |
| C[C@@H](Oc1ccc(S(C)(=O)=O)cc1C(=O)N1C[C@@H]2C[C@]2(c2cc(C(F)(F)F)on2)C1)C(F)(F)F | human | oral | 10 mg | single dose, fasted, healthy volunteers | 38.1 |
| CC(=O)N(C)[C@H]1CCN(C(=O)c2cnc3c(c2)C[C@](C)(c2ccc(F)cc2)N3)C1 | male human | oral | 30 mg | multiple doses, once daily, steady state | 21.8 |
| Cc1cn([C@H]2C[C@H](N=[N+]=[N-])[C@@H](CO)O2)c(=O)[nH]c1=O | human | oral | 600 mg | single dose, healthy volunteers | 1.95 |
| COc1ccc2c(c1)CN(C(=O)CCN1CCC(Cc3ccccc3)CC1)CC[S@@+]2[O-] | male human | intravenous | 0.15 mg/kg | single dose, healthy volunteers | 6.39 |
